According to ChEMBL document CHEMBL5329185, “Structure-activity relationship studies on vitamin D-based selective SREBP/SCAP inhibitor KK-052” (RSC Med Chem, 2023):
Activity calls are given as the source filed them. The calls are words filed in the database; no cut-off is given here.

Legend:
[1] = biological target: T1, Vitamin D3 receptor (Homo sapiens) (UniProt P11473); assay: Activation of VDR (unknown origin) transfected in CHO-K1 cells assessed as luciferase activity at 5 uM measured after 24 hrs by Steady-Glo luciferase assay; type: cell-based; settings: filed as activator
T1 sequence (whole entry): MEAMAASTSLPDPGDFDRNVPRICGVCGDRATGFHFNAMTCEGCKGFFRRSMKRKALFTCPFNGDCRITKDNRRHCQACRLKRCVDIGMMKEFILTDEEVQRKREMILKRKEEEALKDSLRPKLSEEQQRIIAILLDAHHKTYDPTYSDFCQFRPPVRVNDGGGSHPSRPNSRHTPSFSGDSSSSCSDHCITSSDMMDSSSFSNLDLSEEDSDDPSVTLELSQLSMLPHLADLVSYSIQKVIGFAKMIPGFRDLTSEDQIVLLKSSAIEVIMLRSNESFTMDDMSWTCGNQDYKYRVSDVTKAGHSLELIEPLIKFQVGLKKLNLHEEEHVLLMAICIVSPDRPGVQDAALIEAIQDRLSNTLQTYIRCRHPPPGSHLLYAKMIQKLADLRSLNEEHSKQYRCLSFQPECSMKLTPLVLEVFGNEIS
How it was run: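 CHO-K1 cells transfected with a VDRE-driven luciferase reporter, then treated with compounds at 5 μM in lipid-free medium. 25(OH)D3 run in parallel as control, DMSO as negative control. Luciferase read-out, mean ± SD.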

CHO-K1 [2] = assay: Downregulation of SCAP protein level in wild type CHO-K1 cells at 15 uM measured after 24 hrs by Western blot analysis; type: functional, cell-based; settings: Cricetulus griseus
How it was run: (§1)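 Wild-type CHO-K1 cells or CHO-K1 cells overexpressing FLAG-SCAP(1–767) held in lipid-free medium with 15 μM compound for 24 h. Lysis in RIPA with protease inhibitors, 20 000g spin, BCA protein assay, SDS-PAGE and immunoblot. Endogenous SCAP probed with anti-hamster SCAP, the overexpressed form with anti-FLAG M2, actin as loading control. HRP chemiluminescence detection.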

CHO-K1 [3] = assay: Downregulation of SCAP protein level in CHO-K1 cells harbouring FLAG-SCAP (1 to 767 residues) at 15 uM measured after 24 hrs by Western blot analysis; type: functional, cell-based; settings: Cricetulus griseus; how it was run: as §1
CHO-K1 [4] = assay: Inhibition of SREBP/SCAP (unknown origin) transfected with CHO-K1 cells cotransfected with pSRE-Luc/pAC-beta-gal at 5 uM measured after 24 hrs by Steady-Glo luciferase assay; type: cell-based; settings: Homo sapiens
How it was run: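 CHO-K1 cells transfected with an SRE-controlled luciferase reporter, exposed to compounds at 5 μM in lipid-free medium. 25(OH)D3 tested alongside as control. Luciferase signal reported as mean ± SD.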

[5] = Inhibition of SREBP/SCAP (unknown origin) transfected with CHO-K1 cells cotransfected with pSRE-Luc/pAC-beta-gal measured after 24 hrs by Steady-Glo luciferase assay; type: cell-based; settings: CHO-K1, 24 h
How it was run: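 IC50 taken from a dose-response in CHO-K1 cells transfected with an SRE-driven luciferase reporter. Cells were treated with various compound concentrations in lipid-free medium. Luciferase read-out, mean ± SD.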

Row | Compound | Activity [1] | IC50 [5] [nM] | Activity (CHO-K1 [2]) | Activity (CHO-K1 [3]) | inhibition (CHO-K1 [4])
1 | Cc1ccc(-c2nnnn2C/C=C2\CCC[C@]3(C)[C@@H]([C@H](C)CCC(F)(F)C(C)(C)O)CC[C@@H]23)cc1 | Active | – | – | – | –
2 | Cc1cccc(-c2nnnn2C/C=C2\CCC[C@]3(C)[C@@H]([C@H](C)CCC(F)(F)C(C)(C)O)CC[C@@H]23)c1 | – | 1400 | Active | Active | Active
3 | C[C@H](CCC(F)(F)C(C)(C)O)[C@H]1CC[C@H]2/C(=C/Cn3nnc(-c4ccccc4Cl)n3)CCC[C@]12C | – | 2000 | Active | Active | Active
4 | C[C@H](CCC(F)(F)C(C)(C)O)[C@H]1CC[C@H]2/C(=C/Cn3nnnc3-c3ccc(C(F)(F)F)cc3)CCC[C@]12C | Active | – | – | – | –
5 | C[C@H](CCC(F)(F)C(C)(C)O)[C@H]1CC[C@H]2/C(=C/Cn3nnnc3-c3ccccc3)CCC[C@]12C | – | 3500 | Active | Active | –
6 | C=C1CC[C@H](O)C/C1=C/C=C1\CCC[C@]2(C)[C@@H]([C@H](C)CCCC(C)(C)O)CC[C@@H]12 | – | – | Active | Active | –

More lines, main results first:

Row | Activity [1] | IC50 [5] [nM] | Compound | Activity (CHO-K1 [2]) | Activity (CHO-K1 [3]) | inhibition (CHO-K1 [4])
7 | Active | – | C[C@H](CCC(F)(F)C(C)(C)O)[C@H]1CC[C@H]2/C(=C/Cn3nnc(-c4ccc(C(F)(F)F)cc4)n3)CCC[C@]12C | – | – | –
8 | Active | – | Cc1ccc(-c2nnn(C/C=C3\CCC[C@]4(C)[C@@H]([C@H](C)CCC(F)(F)C(C)(C)O)CC[C@@H]34)n2)cc1 | – | – | –
9 | Active | – | C[C@H](CCC(F)(F)C(C)(C)O)[C@H]1CC[C@H]2/C(=C/Cn3nnnc3-c3ccc(Cl)cc3)CCC[C@]12C | – | – | –
10 | Active | – | C[C@H](CCC(F)(F)C(C)(C)O)[C@H]1CC[C@H]2/C(=C/Cn3nnc(-c4ccc(Cl)cc4)n3)CCC[C@]12C | – | – | –
